Active and inactive are the calls of the source. No cut-off for these calls is given here.
Columns and labels:
Caspase-3 (Homo sapiens) [1] = molecular target: T1, Caspase-3 (Homo sapiens) (UniProt P42574); experiment: Second-order inhibition rate of caspase-3 was determined by progress curve method
T1 sequence (whole entry): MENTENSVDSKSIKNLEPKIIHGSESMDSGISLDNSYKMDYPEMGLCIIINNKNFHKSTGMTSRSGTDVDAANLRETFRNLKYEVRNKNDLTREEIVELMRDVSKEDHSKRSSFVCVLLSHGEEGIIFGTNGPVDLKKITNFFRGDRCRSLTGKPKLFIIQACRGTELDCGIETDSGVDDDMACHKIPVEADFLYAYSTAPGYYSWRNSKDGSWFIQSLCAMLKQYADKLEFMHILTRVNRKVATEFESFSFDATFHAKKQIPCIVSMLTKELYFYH
Outline: (§1)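 Caspases-3, -6 and -8 were assayed in 50 mM HEPES, 100 mM NaCl, 0.1% (w/v) CHAPS, 10% (w/v) sucrose and 10 mM DTT, pH 7.4. Substrate: Cbz-DEVD-AFC or Cbz-DEVD-AMC.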

Caspase-6 (Homo sapiens) [2] = molecular target: T2, Caspase-6 (Homo sapiens) (UniProt P55212); experiment: Second-order inhibition rate of caspase-6 was determined by progress curve method; outline: as §1
T2 sequence (whole entry): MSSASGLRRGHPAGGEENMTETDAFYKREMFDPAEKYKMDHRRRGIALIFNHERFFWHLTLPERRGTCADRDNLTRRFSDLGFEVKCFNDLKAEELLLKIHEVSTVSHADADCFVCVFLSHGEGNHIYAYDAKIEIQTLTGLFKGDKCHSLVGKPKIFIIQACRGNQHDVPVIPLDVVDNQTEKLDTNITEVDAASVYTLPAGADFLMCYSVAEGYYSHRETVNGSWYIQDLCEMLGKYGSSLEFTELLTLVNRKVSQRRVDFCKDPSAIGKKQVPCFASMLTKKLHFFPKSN

Caspase-8 (Homo sapiens) [3] = molecular target: Caspase-8 (Homo sapiens) (UniProt Q14790); experiment: Second-order inhibition rate of caspase-8 was determined by progress curve method; outline: as §1
Sequence of Caspase-8 (Homo sapiens) (Q14790 217-374 limits assumed): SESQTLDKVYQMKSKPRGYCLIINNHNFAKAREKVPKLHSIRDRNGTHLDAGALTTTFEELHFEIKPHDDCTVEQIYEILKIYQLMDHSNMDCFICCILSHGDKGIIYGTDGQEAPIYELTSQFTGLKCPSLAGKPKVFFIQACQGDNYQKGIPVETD
Sequence of Caspase-8 (Homo sapiens) (Q14790 385-479 limits assumed): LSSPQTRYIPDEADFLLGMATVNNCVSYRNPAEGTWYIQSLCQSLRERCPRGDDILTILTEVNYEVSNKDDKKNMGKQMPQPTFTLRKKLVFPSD

Caspase-1 (Homo sapiens) = molecular target: T3, Caspase-1 (Homo sapiens) (UniProt P29466); experiment: Second-order inhibition rate of caspase-1 was determined by progress curve method
T3 sequence (whole entry): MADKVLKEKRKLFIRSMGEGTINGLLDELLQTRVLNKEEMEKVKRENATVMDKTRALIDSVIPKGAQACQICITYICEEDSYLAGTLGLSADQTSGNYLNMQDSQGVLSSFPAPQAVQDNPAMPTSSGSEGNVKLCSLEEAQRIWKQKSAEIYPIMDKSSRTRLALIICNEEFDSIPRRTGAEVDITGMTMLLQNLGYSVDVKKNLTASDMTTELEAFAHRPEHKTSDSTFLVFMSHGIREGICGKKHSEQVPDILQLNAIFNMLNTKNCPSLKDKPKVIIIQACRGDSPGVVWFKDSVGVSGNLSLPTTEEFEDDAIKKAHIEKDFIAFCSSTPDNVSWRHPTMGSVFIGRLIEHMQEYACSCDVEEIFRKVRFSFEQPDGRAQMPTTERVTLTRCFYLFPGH
Outline: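 Caspase-1 assay buffer: 100 mM HEPES, 0.5 mM EDTA, 20% (v/v) glycerol, 5 mM DTT, pH 7.5. Substrate: Ac-YVAD-AMC.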

Caspase-3 (Homo sapiens) [4] = molecular target: T1, Caspase-3 (Homo sapiens); experiment: Second-order inhibition rate of caspase-3 was determined by progress curve method; No inhibition; outline: as §1
Caspase-6 (Homo sapiens) [5] = molecular target: T2, Caspase-6 (Homo sapiens); experiment: Second-order inhibition rate of caspase-6 was determined by progress curve method; No inhibition; outline: as §1
Caspase-8 (Homo sapiens) [6] = molecular target: Caspase-8 (Homo sapiens) (UniProt Q14790); experiment: Second-order inhibition rate of caspase-8 was determined by progress curve method; No inhibition; outline: as §1

Row | SMILES | k2 (Caspase-3 (Homo sapiens) [1]) [M⁻¹ s⁻¹] | k2 (Caspase-6 (Homo sapiens) [2]) [M⁻¹ s⁻¹] | k2 (Caspase-8 (Homo sapiens) [3]) [M⁻¹ s⁻¹] | k2 (Caspase-1 (Homo sapiens)) [M⁻¹ s⁻¹] | k2 (Caspase-3 (Homo sapiens) [4]) | k2 (Caspase-6 (Homo sapiens) [5]) | k2 (Caspase-8 (Homo sapiens) [6])
1 | CC(C)C[C@H](NC(=O)OCc1ccccc1)C(=O)NC(CCC(=O)O)C(=O)N[C@H](C(=O)NN(CC(=O)O)C(=O)[C@H]1O[C@@H]1C(=O)N[C@@H](C)C(=O)NCc1ccccc1)[C@@H](C)O (some centres not stated) | 1280 | 6660 | 44800 | – | – | – | –
2 | CC(C)C[C@H](NC(=O)OCc1ccccc1)C(=O)NC(CCC(=O)O)C(=O)N[C@H](C(=O)NN(CC(=O)O)C(=O)[C@H]1O[C@@H]1C(=O)NCCc1ccccc1)[C@@H](C)O (some centres not stated) | 2550 | 10000 | 53300 | – | – | – | –
3 | CC[C@H](C)[C@H](NC(=O)OCc1ccccc1)C(=O)N[C@@H](CCC(=O)O)C(=O)N[C@H](C(=O)NN(CC(=O)O)C(=O)[C@@H]1O[C@H]1C(=O)OCc1ccccc1)[C@@H](C)O | 3110 | 45400 | 4560 | 13000 | – | – | –
4 | CC(C)[C@H](NC(=O)CCc1ccccc1)C(=O)N[C@@H](C)C(=O)NN(CC(=O)O)C(=O)[C@@H]1O[C@H]1C(=O)OCc1ccccc1 | – | 15 | 185 | 1860 | inactive | – | –
5 | CC(C)[C@H](NC(=O)CCc1ccccc1)C(=O)N[C@@H](C)C(=O)NN(CC(=O)O)C(=O)[C@@H]1O[C@H]1C(=O)N[C@@H](C)C(=O)NCc1ccccc1 | – | – | – | 270 | inactive | inactive | inactive
6 | CC(C)[C@H](NC(=O)OCc1ccccc1)C(=O)NN(CC(=O)O)C(=O)[C@H]1O[C@@H]1C(=O)O | 1110 | 90 | 370 | – | – | – | –
7 | CC(C)C[C@H](NC(=O)[C@H]1O[C@@H]1C(=O)N(CC(=O)O)NC(=O)[C@H](C)NC(=O)[C@@H](NC(=O)CCc1ccccc1)C(C)C)C(N)=O | 420 | 71 | 315 | 26100 | – | – | –
8 | CC(C)[C@H](NC(=O)OCc1ccccc1)C(=O)NN(CC(=O)O)C(=O)[C@H]1O[C@@H]1c1ccc(Cl)cc1 | 145 | – | – | – | – | inactive | inactive
9 | CC(C)[C@H](NC(=O)CCc1ccccc1)C(=O)N[C@@H](C)C(=O)NN(CC(=O)O)C(=O)[C@H]1O[C@@H]1C(=O)NCC(O)c1ccccc1 (some centres not stated) | 510 | 63 | 4090 | 12200 | – | – | –
10 | CC(C)[C@H](NC(=O)CCc1ccccc1)C(=O)N[C@@H](C)C(=O)NN(CC(=O)O)C(=O)[C@@H]1O[C@H]1C(=O)NCc1ccccc1 | – | – | – | 1630 | inactive | inactive | inactive
11 | CC(C)[C@H](NC(=O)C(CCC(=O)O)NC(=O)[C@H](CC(=O)O)NC(=O)OCc1ccccc1)C(=O)NN(CC(=O)O)C(=O)[C@H]1O[C@@H]1C(=O)N[C@@H](Cc1ccccc1)C(N)=O (some centres not stated) | 722000 | 6140 | 29600 | 9250 | – | – | –
12 | CC(C)[C@H](NC(=O)OCc1ccccc1)C(=O)NN(CC(=O)O)C(=O)[C@H]1O[C@@H]1CCc1ccccc1 | 310 | 44 | 180 | – | – | – | –
13 | CC[C@H](C)[C@H](NC(=O)OCc1ccccc1)C(=O)N[C@@H](CCC(=O)O)C(=O)N[C@H](C(=O)NN(CC(=O)O)C(=O)[C@@H]1O[C@H]1C(=O)N[C@@H](C)C(=O)NCc1ccccc1)[C@@H](C)O | 3050 | 38200 | 56000 | – | – | – | –
14 | CCOC(=O)[C@H]1O[C@@H]1C(=O)N(CC(=O)O)NC(=O)[C@@H](NC(=O)OCc1ccccc1)C(C)C | 3650 | 350 | 1260 | – | – | – | –
15 | CC(C)[C@H](NC(=O)C(CCC(=O)O)NC(=O)[C@H](CC(=O)O)NC(=O)OCc1ccccc1)C(=O)NN(CC(=O)O)C(=O)[C@H]1O[C@@H]1C(=O)NCc1ccccc1 (some centres not stated) | 1.09e+06 | 6000 | 84400 | 25400 | – | – | –
16 | CC(C)[C@H](NC(=O)CCc1ccccc1)C(=O)N[C@@H](C)C(=O)NN(CC(=O)O)C(=O)[C@H]1O[C@@H]1C(=O)N[C@@H](Cc1ccc(O)cc1)C(N)=O | 87 | 11 | 125 | 3250 | – | – | –
17 | CC(C)[C@H](NC(=O)CCc1ccccc1)C(=O)N[C@@H](C)C(=O)NN(CC(=O)O)C(=O)[C@H]1O[C@@H]1C(=O)OCCc1ccccc1 | 2110 | 240 | 3780 | 56600 | – | – | –
18 | CC(C)[C@H](NC(=O)CCc1ccccc1)C(=O)N[C@@H](C)C(=O)NN(CC(=O)O)C(=O)[C@H]1O[C@@H]1C(=O)N[C@@H](Cc1ccccc1)C(N)=O | 625 | 65 | 390 | 32700 | – | – | –
19 | CC(C)[C@H](NC(=O)C(CCC(=O)O)NC(=O)[C@H](CC(=O)O)NC(=O)OCc1ccccc1)C(=O)NN(CC(=O)O)C(=O)[C@H]1O[C@@H]1C(=O)OCc1ccccc1 (some centres not stated) | 1.91e+06 | 12700 | 188000 | 54700 | – | – | –

Next, values leading:

Row | k2 (Caspase-3 (Homo sapiens) [1]) [M⁻¹ s⁻¹] | k2 (Caspase-6 (Homo sapiens) [2]) [M⁻¹ s⁻¹] | k2 (Caspase-8 (Homo sapiens) [3]) [M⁻¹ s⁻¹] | k2 (Caspase-1 (Homo sapiens)) [M⁻¹ s⁻¹] | k2 (Caspase-3 (Homo sapiens) [4]) | k2 (Caspase-6 (Homo sapiens) [5]) | k2 (Caspase-8 (Homo sapiens) [6]) | SMILES
20 | 3520 | 10300 | 72700 | 43500 | – | – | – | CC(C)C[C@H](NC(=O)OCc1ccccc1)C(=O)NC(CCC(=O)O)C(=O)N[C@H](C(=O)NN(CC(=O)O)C(=O)[C@H]1O[C@@H]1C(=O)OCc1ccccc1)[C@@H](C)O (some centres not stated)
21 | 27300 | 3130 | 72700 | 41100 | – | – | – | CC(C)[C@H](NC(=O)[C@H](CCC(=O)O)NC(=O)OCc1ccccc1)C(=O)NN(CC(=O)O)C(=O)[C@H]1O[C@@H]1C(=O)NCCc1ccccc1
22 | 2630 | 34000 | 8800 | 13300 | – | – | – | CCOC(=O)[C@@H]1O[C@H]1C(=O)N(CC(=O)O)NC(=O)[C@@H](NC(=O)[C@H](CCC(=O)O)NC(=O)[C@@H](NC(=O)OCc1ccccc1)[C@@H](C)CC)[C@@H](C)O
23 | 1610 | 155 | 9360 | 65900 | – | – | – | CC(C)[C@H](NC(=O)CCc1ccccc1)C(=O)N[C@@H](C)C(=O)NN(CC(=O)O)C(=O)[C@H]1O[C@@H]1C(=O)NCc1ccccc1
24 | 470 | 25 | – | 1040 | – | – | – | CC(C)[C@H](NC(=O)[C@H](CCC(=O)O)NC(=O)OCc1ccccc1)C(=O)NN(CC(=O)O)C(=O)[C@@H]1O[C@H]1C(=O)N[C@@H](Cc1ccccc1)C(N)=O
25 | 6500 | 60100 | 6500 | 18100 | – | – | – | CC[C@H](C)[C@H](NC(=O)OCc1ccccc1)C(=O)N[C@@H](CCC(=O)O)C(=O)N[C@H](C(=O)NN(CC(=O)O)C(=O)[C@@H]1O[C@H]1C(=O)NCc1ccccc1)[C@@H](C)O
26 | 260 | 25 | 140 | 13400 | – | – | – | CC(C)[C@H](NC(=O)CCc1ccccc1)C(=O)N[C@@H](C)C(=O)NN(CC(=O)O)C(=O)[C@H]1O[C@@H]1C(=O)N[C@@H](C)C(=O)NCc1ccccc1
27 | 1110 | 130 | 10100 | 17100 | – | – | – | CC(C)[C@H](NC(=O)CCc1ccccc1)C(=O)N[C@@H](C)C(=O)NN(CC(=O)O)C(=O)[C@H]1O[C@@H]1C(=O)NCCc1ccccc1
28 | 9500 | 86200 | 58500 | 45800 | – | – | – | CC[C@H](C)[C@H](NC(=O)OCc1ccccc1)C(=O)N[C@@H](CCC(=O)O)C(=O)N[C@H](C(=O)NN(CC(=O)O)C(=O)[C@H]1O[C@@H]1C(=O)OCc1ccccc1)[C@@H](C)O
29 | 1910 | 142 | 6050 | – | – | – | – | CCNC(=O)[C@H]1O[C@@H]1C(=O)N(CC(=O)O)NC(=O)[C@H](C)NC(=O)[C@@H](NC(=O)CCc1ccccc1)C(C)C
